From ChEMBL document CHEMBL1132243, “Structure-activity relationships of L-dioxolane uracil nucleosides as anti-Epstein Barr virus agents” (J Med Chem, 1999)
pEC50, pIC50: −log10 of the molar value.

What was measured:
Human gammaherpesvirus 4 [1] = test: (§1) Effective concentration of compound against Epstein Barr virus was determined; assay type: functional, organism-based
Outline: (§2)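 Log-phase H1 cells seeded at 2 × 10^5 cells/well, exposed to a range of concentrations at 37 °C for 5 days. EBV DNA was measured by slot blot of freeze-thaw lysates in 10 mM Tris-HCl pH 7.5 with RNase A (50 μg/mL final, 55 °C, 2 h), probed with EBV EcoRI fragment, then reprobed with Alu. The EBV/Alu ratio was compared with untreated cells.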

[2] = Cytotoxicity on human P3HR1 derived H1 cells; assay type: functional; details: read-out: ID50 (the source's name)
Outline: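 H1 cells seeded at 2 × 10^5 cells/well with various compound concentrations for 3 days, then counted. ID50 is the dose giving a 50% drop in cell number versus the untreated control. Medium was RPMI 1640 with 10% dialyzed FBS, 37 °C, 5% CO2.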

[3] = Toxicity of compound was determined as decrease in mt-DNAcontent in human P3HR1 derived H1 cells; assay type: cell-based
Outline: (§3)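 H1 cells (high-yield EBV producers derived from P3HR1), kept in log growth for 2 days, seeded at 2 × 10^5 cells/well with or without compound at various concentrations, 37 °C for 5 days. Lysed by freeze-thaw, RNase A treated, slot-blotted, then hybridized with a mitochondrial DNA probe after the Alu probe was stripped. mtDNA content compared with untreated cells.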

Human gammaherpesvirus 4 [4] = test: as §1; assay type: functional; outline: as §2
[5] = Selective Index from ID50 to that of EC90
[6] = Compound was tested for cytotoxicity against mt-DNA; outline: as §3
[7] = Selective Index (ID50/EC90)

Row | pEC50 (Human gammaherpesvirus 4 [1]; human gammaherpesvirus 4) | Structure (SMILES) | pIC50 ([2]; Homo sapiens, H1) | Toxicity [3] | EC90 (Human gammaherpesvirus 4 [4]) | further results
1 | 4.30 | O=c1[nH]c(=O)n([C@H]2CO[C@@H](CO)O2)cc1F | < 4.00 | > 50 µM | – | –
2 | 6.22 | O=c1[nH]c(=O)n(C2COC(CO)O2)cc1Cl (stereo not given) | < 4.00 | > 50 µM | 1.37 µM | Selectivity index [5]: > 72
3 | 5.30 | Nc1nc2c(ncn2COC(CO)CO)c(=O)[nH]1 [GANCICLOVIR] | 4.12 | – | – | –

The remaining lines, values behind:

Row | Structure (SMILES) | pEC50 (Human gammaherpesvirus 4 [1]; human gammaherpesvirus 4) | pIC50 ([2]; Homo sapiens, H1) | Toxicity [3] | EC90 (Human gammaherpesvirus 4 [4]) | further results
4 | O=c1[nH]c(=O)n(C2COC(CO)O2)cc1C(F)(F)F (stereo not given) | 5.40 | < 4.00 | – | – | –
5 | O=c1ccn([C@H]2CO[C@@H](CO)O2)c(=O)[nH]1 | < 4.30 | – | – | – | –
6 | O=c1[nH]c(=O)n(C2COC(CO)O2)cc1I (stereo in doubt; 17) [listing 1 of 2 here] | – | – | > 50 µM | 0.16 µM | pEC50 (Human gammaherpesvirus 4 [1]): 7.48; pIC50 [2]: < 3.00
7 | O=c1[nH]c(=O)n(C2COC(CO)O2)cc1I (stereo in doubt) | – | – | – | – | pEC50 (Human gammaherpesvirus 4 [1]): 5.12; pIC50 [2]: 4.74
8 | O=c1[nH]c(=O)n([C@H]2CO[C@@H](CO)O2)cc1Br | 6.72 | < 3.00 | – | 0.48 µM | Toxicity [6]: > 50 µM; Selectivity index [7]: > 2080
9 | O=c1[nH]c(=O)n(C2COC(CO)O2)cc1I (stereo in doubt; 17) [listing 2 of 2 here] | – | – | – | – | Selectivity index [5]: > 6250
